Test results published in ChEMBL document CHEMBL1150201, “Verbascoside isolated from Lantana camara, an inhibitor of protein kinase C” (J Nat Prod, 1991).
The source made the active and inactive calls. The calls are words filed in the database; no cut-off is given here.

Experiments:
L1210 [1] = assay: Antiproliferative activity against mouse L1210 cells after 48 hrs by coulter counting analysis; assay type: functional, cell-based; conditions: L1210, 48 h
Outline: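 L1210 cells seeded at 10^4 per well in DMEM with 10% fetal calf serum, 4 mM glutamine and penicillin/streptomycin, with compound added from DMSO. Grown 2 days at 37° in 5% CO₂, then counted in a Coulter counter. Cultures were logarithmically growing at plating; n = 6. IC₅₀ taken from linear regression lines.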

L1210 [2] = assay: Cytotoxicity against mouse L1210 cells at 25 uM by MTT assay; assay type: functional, cell-based
Outline: (§1)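 MTT colorimetric assay after Mosmann, measuring reduction of the tetrazolium to blue formazan by viable cells, read photometrically. Treated cells were compared with the same number of untreated cells.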

[3] = molecular target: T1, Protein kinase C (PKC) (Rattus norvegicus) (UniProt P05696+P68403+P09216+P63319+P09215+Q64617+Q9WTQ0+P09217); assay: Inhibition of rat brain PKC catalytic domain using histone type 3-S as substrate by noncompetitive Lineweaver-Burke plot analysis
Outline: (§2)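 Catalytic fragment made by incubating PKC for 10 min at 30° with 1 µg/ml trypsin, giving calcium- and lipid-independent activity. It was then assayed in the mixed-micelle histone phosphorylation assay, varying ATP or histone.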

[4] = molecular target: T1, Protein kinase C (PKC) (Rattus norvegicus); assay: Displacement of [3H]PDBu from rat brain PKC at 1 mM by scintillation counting
Outline: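 PKC incubated 1 h at 30° in 250 µl of 50 mM Tris/HCl pH 7.4 with 1 mM CaCl₂, 39.2 nM [³H]-PDBu and 50 µg/ml PKC, plus compound. Nonspecific binding defined with 100-fold excess unlabelled PDBu. Diluted with ice-cold buffer, filtered on glass fiber, washed 3 times, bound radioactivity by scintillation counting.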

L1210 [5] = assay: Cytotoxicity against mouse L1210 cells at 10 uM by MTT assay; assay type: functional, cell-based; outline: as §1
Protein kinase C (PKC) [6] = assay: Displacement of [gamma32P]ATP from rat brain PKC by competitive Lineweaver-Burke plot analysis
Outline: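 Rat brain PKC (0.5 µg) in the mixed-micelle assay with histone fixed at 200 µg/ml and ATP varied. Inhibitor levels were 0, 5, 10 and 15 µM. Data were analysed as double-reciprocal plots. Apparent Ki came from line intersections by unweighted least-squares fit.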

[7] = molecular target: T1, Protein kinase C (PKC) (Rattus norvegicus); assay: Displacement of [gamma32P]ATP from rat brain PKC catalytic domain by competitive Lineweaver-Burke plot analysis; outline: as §2
[8] = Inhibition of PKA at 100 uM
[9] = molecular target: T1, Protein kinase C (PKC) (Rattus norvegicus); assay: (§3) Inhibition of rat brain PKC by mixed micellar assay
Outline: (§4)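 PKC purified from rat brain, 0.5 µg per tube. Medium was 20 mM Tris/HCl pH 7.5, 10 mM MgCl₂, 200 µg/ml histone IIIS, micelles of 700 µM phosphatidylserine and 180 µM 1,2-dioleine in 0.3% Triton X-100, 0.2 mM CaCl₂, 100 µM ATP with [γ-³²P]-ATP and compound in DMSO. After 3 min at 30°, TCA-precipitated material was filtered and counted. Activity without micelles/CaCl₂ subtracted; 6 replicates.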

Protein kinase C (PKC) [10] = assay: as §3; outline: as §4
Protein kinase C (PKC) [11] = assay: Inhibition of rat brain PKC using histone type 3-S as substrate by noncompetitive Lineweaver-Burke plot analysis
Protein kinase C (PKC) [12] = assay: Inhibition of rat brain PKC catalytic domain by mixed micellar assay; outline: as §2
LSTRA = assay: Inhibition of protein tyrosine kinase in mouse LSTRA cells assessed as formation of [32P]phosphotyrosine at 100 uM by gel electrophoresis; assay type: cell-based

Structure (SMILES) | IC50 (L1210 [1]) | Activity (L1210 [2]) | Activity [3] | inhibition [4] | Activity (L1210 [5]) | Ki (Protein kinase C (PKC) [6]) | Activity [7] | inhibition [8] | Activity [9] | IC50 (Protein kinase C (PKC) [10]) | Ki (Protein kinase C (PKC) [11]) | IC50 (Protein kinase C (PKC) [12]) | inhibition (LSTRA)
C[C@H]1CNCCN1S(=O)(=O)c1cccc2cnccc12 | 23.5 µM | inactive |  |  |  |  |  |  |  |  |  |  | 
C[C@@H]1O[C@@H](O[C@@H]2[C@@H](O)[C@H](OCCc3ccc(O)c(O)c3)O[C@H](CO)[C@H]2OC(=O)/C=C/c2ccc(O)c(O)c2)[C@H](O)[C@H](O)[C@H]1O [ACETOSIDE] | 13 µM |  | Active | 9% | inactive | 22 µM | Active | < 10% | Dose-dependent effect | 25 µM | 28 µM | 21 µM | < 10%
